Experimental data as given in ChEMBL document CHEMBL4014357, “Structure-Based Design and Synthesis of Potent and Selective Matrix Metalloproteinase 13 Inhibitors” (J Med Chem, 2017).
Each block holds one compound with its values, some of them ahead of it. Active and inactive are the calls of the source. No cut-off for these calls is given here.

Assays:
[1] = target: T1, 72 kDa type IV collagenase (Homo sapiens, UniProt P08253); test: Inhibition of recombinant human MMP2 expressed in mouse NSO cells using fTHP-15 as substrate preincubated for 30 mins followed by substrate addition measured immediately by fluorescence assay
[2] = target: T2, Neutrophil collagenase (Homo sapiens, UniProt P22894); test: Inhibition of MMP8 (unknown origin) using fTHP-15 as substrate preincubated for 30 mins followed by substrate addition measured immediately by fluorescence assay
[3] = target: Matrix metalloproteinase-9 (Homo sapiens, UniProt P14780); test: Inhibition of MMP9 (unknown origin) using fTHP-15 as substrate preincubated for 30 mins followed by substrate addition measured immediately by fluorescence assay
[4] = target: Matrix metalloproteinase-14 (Homo sapiens, UniProt P50281); test: Inhibition of recombinant human MMP14 using fTHP-15 as substrate preincubated for 30 mins followed by substrate addition measured immediately by fluorescence assay
[5] = target: T3, Collagenase 3 (Homo sapiens, UniProt P45452); test: Inhibition of full length recombinant human MMP13 expressed in mouse NSO cells using fTHP-15 as substrate preincubated for 30 mins followed by substrate addition measured immediately by fluorescence assay
[6] = target: T1, 72 kDa type IV collagenase; test: Inhibition of recombinant human MMP2 expressed in mouse NSO cells at 200 nM using fTHP-15 as substrate preincubated for 30 mins followed by substrate addition measured immediately by fluorescence assay
In short: (§1)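 Each enzyme was activated per the supplier's protocol and diluted in EAB (50 mM Tris·HCl pH 7.5, 100 mM NaCl, 10 mM CaCl2, 0.05% Brij-35). Compound was tested at a single 200 nM and preincubated with enzyme for 30 min at 25 °C. Adding fTHP-15 started the reaction, with fluorescence read immediately. Inhibition was scored as percent substrate-to-product conversion after 30 min.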

[7] = target: T2, Neutrophil collagenase; test: Inhibition of MMP8 (unknown origin) at 200 nM using fTHP-15 as substrate preincubated for 30 mins followed by substrate addition measured immediately by fluorescence assay; in short: as §1
[8] = target: T3, Collagenase 3; test: Inhibition of full length recombinant human MMP13 expressed in mouse NSO cells using varying levels of fTHP-15 as substrate preincubated for 30 mins followed by substrate addition measured immediately by Lineweaver-Burk plot analysis
[9] = target: Angiotensin-converting enzyme (Homo sapiens) (UniProt P12821); test: Inhibition of ACE (unknown origin) at 1 uM relative to control
[10] = target: Angiotensin-converting enzyme 2 (Homo sapiens) (UniProt Q9BYF1); test: Inhibition of ACE2 (unknown origin) at 1 uM relative to control
[11] = target: Disintegrin and metalloproteinase domain-containing protein 10 (Homo sapiens) (UniProt O14672); test: Inhibition of ADAM10 (unknown origin) at 1 uM relative to control
[12] = target: Beta-secretase 1 (Homo sapiens) (UniProt P56817); test: Inhibition of BACE1 (unknown origin) at 1 uM relative to control
[13] = target: Caspase-1 (Homo sapiens) (UniProt P29466); test: Inhibition of caspase1 (unknown origin) at 1 uM relative to control
[14] = target: Caspase-2 (Homo sapiens) (UniProt P42575); test: Inhibition of caspase2 (unknown origin) at 1 uM relative to control
[15] = target: Caspase-3 (Homo sapiens) (UniProt P42574); test: Inhibition of caspase3 (unknown origin) at 1 uM relative to control
[16] = target: Caspase-5 (Homo sapiens) (UniProt P51878); test: Inhibition of caspase5 (unknown origin) at 1 uM relative to control
[17] = target: Caspase-6 (Homo sapiens) (UniProt P55212); test: Inhibition of caspase6 (unknown origin) at 1 uM relative to control
[18] = target: Caspase-7 (Homo sapiens) (UniProt P55210); test: Inhibition of caspase7 (unknown origin) at 1 uM relative to control
[19] = target: Cathepsin D (Homo sapiens) (UniProt P07339); test: Inhibition of cathepsin-D (unknown origin) at 1 uM relative to control
[20] = target: Cathepsin K (Homo sapiens) (UniProt P43235); test: Inhibition of cathepsin-K (unknown origin) at 1 uM relative to control
[21] = target: Procathepsin L (Homo sapiens) (UniProt P07711); test: Inhibition of cathepsin-L (unknown origin) at 1 uM relative to control
[22] = target: Cathepsin S (Homo sapiens) (UniProt P25774); test: Inhibition of cathepsin-S (unknown origin) at 1 uM relative to control
[23] = target: Coagulation factor X (Homo sapiens) (UniProt P00742); test: Inhibition of factor10a (unknown origin) at 1 uM relative to control
[24] = target: Furin (Homo sapiens) (UniProt P09958); test: Inhibition of furin (unknown origin) at 1 uM relative to control
[25] = target: Insulin-degrading enzyme (Homo sapiens) (UniProt P14735); test: Inhibition of IDE (unknown origin) at 1 uM relative to control
[26] = target: Matrilysin (Homo sapiens) (UniProt P09237); test: Inhibition of MMP7 (unknown origin) at 1 uM relative to control
[27] = target: Neprilysin (Homo sapiens) (UniProt P08473); test: Inhibition of neprilysin (unknown origin) at 1 uM relative to control
[28] = target: Disintegrin and metalloproteinase domain-containing protein 17 (Homo sapiens) (UniProt P78536); test: Inhibition of TACE (unknown origin) at 1 uM relative to control
[29] = target: Prothrombin (Homo sapiens) (UniProt P00734); test: Inhibition of thrombin (unknown origin) at 1 uM relative to control
[30] = target: Urokinase-type plasminogen activator (Homo sapiens) (UniProt P00749); test: Inhibition of uPA (unknown origin) at 1 uM relative to control

Sequence of Angiotensin-converting enzyme 2 (Homo sapiens) (Q9BYF1 18-805 limits assumed): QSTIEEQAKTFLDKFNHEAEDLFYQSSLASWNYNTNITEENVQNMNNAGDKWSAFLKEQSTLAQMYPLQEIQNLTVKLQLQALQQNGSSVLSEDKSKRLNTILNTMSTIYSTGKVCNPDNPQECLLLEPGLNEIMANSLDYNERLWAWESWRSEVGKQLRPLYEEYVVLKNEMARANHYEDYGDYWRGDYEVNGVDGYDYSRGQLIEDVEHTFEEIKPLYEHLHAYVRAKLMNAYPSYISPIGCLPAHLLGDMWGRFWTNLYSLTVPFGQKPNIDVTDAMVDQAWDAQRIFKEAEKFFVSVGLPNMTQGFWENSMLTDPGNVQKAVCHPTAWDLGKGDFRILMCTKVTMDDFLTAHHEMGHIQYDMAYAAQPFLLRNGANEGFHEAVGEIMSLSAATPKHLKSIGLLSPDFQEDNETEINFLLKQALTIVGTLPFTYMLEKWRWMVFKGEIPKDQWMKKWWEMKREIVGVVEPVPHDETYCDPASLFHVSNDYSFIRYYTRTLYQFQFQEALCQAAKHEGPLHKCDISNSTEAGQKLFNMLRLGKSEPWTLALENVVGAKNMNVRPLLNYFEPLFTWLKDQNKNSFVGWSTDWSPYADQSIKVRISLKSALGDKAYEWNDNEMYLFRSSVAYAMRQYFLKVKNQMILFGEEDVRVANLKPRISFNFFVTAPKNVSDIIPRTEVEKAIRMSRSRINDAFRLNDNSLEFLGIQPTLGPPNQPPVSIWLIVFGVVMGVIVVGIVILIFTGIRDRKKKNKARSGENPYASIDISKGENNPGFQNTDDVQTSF
Sequence of Procathepsin L (Homo sapiens) (P07711 114-333 limits assumed): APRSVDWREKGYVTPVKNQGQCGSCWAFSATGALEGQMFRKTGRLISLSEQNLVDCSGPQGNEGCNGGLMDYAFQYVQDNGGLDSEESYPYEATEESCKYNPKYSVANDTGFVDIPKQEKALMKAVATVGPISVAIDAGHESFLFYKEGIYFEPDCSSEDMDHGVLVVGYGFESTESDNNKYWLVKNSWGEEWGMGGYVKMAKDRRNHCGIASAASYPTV
Sequence of Cathepsin D (Homo sapiens) (P07339 65-162 limits assumed): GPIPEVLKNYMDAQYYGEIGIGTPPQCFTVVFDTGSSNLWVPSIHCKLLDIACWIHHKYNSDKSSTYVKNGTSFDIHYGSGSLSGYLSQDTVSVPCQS
Sequence of Cathepsin D (Homo sapiens) (P07339 169-412 limits assumed): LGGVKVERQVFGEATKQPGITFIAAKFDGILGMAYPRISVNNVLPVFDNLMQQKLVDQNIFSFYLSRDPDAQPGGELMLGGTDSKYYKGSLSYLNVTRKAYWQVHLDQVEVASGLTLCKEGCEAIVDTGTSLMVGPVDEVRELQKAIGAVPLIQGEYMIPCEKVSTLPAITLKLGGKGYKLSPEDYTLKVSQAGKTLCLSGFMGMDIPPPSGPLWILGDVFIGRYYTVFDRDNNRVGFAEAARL
Sequence of Angiotensin-converting enzyme (Homo sapiens) (P12821 whole entry): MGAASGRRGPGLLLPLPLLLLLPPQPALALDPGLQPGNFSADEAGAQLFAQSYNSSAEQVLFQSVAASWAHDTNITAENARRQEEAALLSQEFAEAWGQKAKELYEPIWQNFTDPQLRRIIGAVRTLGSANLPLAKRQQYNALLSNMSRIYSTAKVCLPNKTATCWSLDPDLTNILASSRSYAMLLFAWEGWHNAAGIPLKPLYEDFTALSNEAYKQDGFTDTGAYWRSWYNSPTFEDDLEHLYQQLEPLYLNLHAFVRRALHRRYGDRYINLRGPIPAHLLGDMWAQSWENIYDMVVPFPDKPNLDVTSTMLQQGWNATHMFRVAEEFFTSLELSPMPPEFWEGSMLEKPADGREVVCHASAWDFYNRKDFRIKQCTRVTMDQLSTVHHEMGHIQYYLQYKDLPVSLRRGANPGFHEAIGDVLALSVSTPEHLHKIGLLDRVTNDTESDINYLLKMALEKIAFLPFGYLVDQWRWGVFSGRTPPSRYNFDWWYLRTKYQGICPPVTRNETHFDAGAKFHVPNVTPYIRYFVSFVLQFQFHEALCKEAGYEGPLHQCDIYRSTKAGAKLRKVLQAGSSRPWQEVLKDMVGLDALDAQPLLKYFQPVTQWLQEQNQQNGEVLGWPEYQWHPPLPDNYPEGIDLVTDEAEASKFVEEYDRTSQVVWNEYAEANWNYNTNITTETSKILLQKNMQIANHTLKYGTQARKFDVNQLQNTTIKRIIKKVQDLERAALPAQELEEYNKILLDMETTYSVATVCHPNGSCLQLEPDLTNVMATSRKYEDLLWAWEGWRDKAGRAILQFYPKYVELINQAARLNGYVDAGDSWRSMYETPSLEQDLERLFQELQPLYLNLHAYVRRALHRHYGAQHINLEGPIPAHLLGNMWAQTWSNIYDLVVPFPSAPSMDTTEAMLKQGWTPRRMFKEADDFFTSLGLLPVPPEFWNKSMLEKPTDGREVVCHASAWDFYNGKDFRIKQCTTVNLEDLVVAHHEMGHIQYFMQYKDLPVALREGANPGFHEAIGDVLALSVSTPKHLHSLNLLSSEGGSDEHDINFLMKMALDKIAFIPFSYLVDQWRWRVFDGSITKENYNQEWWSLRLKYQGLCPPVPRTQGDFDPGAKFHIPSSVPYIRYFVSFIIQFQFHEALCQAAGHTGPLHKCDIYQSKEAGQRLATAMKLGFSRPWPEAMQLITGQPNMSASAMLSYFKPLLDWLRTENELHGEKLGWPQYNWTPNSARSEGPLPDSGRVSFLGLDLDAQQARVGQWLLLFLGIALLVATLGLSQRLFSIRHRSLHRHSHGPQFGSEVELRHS
Sequence of Cathepsin K (Homo sapiens) (P43235 whole entry): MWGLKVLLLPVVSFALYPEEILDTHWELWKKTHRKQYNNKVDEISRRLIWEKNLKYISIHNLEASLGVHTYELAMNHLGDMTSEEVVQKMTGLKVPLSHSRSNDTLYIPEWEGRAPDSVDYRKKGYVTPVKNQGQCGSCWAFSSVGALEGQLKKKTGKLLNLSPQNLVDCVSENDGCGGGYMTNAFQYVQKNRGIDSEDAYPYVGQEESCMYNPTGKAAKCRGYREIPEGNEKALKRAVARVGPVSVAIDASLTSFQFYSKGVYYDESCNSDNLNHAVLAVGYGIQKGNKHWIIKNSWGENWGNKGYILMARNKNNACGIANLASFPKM
Sequence of Disintegrin and metalloproteinase domain-containing protein 10 (Homo sapiens) (O14672 whole entry, the tested form may be a part): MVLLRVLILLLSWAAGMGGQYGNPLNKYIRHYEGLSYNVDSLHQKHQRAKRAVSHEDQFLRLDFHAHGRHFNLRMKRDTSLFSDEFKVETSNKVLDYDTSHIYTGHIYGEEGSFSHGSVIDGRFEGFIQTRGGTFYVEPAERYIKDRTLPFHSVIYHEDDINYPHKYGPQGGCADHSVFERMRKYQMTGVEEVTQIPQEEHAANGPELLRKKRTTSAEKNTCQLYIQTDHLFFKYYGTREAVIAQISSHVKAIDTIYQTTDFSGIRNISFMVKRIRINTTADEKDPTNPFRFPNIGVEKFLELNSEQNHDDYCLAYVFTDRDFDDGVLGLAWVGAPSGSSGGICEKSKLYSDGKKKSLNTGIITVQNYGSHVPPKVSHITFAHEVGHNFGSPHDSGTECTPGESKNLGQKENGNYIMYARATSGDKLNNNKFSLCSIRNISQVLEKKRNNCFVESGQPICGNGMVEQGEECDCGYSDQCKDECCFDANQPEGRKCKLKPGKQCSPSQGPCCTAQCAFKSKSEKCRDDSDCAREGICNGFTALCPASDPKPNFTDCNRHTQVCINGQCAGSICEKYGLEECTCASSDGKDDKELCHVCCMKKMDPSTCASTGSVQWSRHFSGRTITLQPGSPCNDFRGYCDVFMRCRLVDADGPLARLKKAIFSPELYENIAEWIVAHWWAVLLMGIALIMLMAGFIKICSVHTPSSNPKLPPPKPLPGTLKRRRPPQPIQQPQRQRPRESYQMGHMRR
Sequence of Caspase-3 (Homo sapiens) (P42574 29-175 limits assumed): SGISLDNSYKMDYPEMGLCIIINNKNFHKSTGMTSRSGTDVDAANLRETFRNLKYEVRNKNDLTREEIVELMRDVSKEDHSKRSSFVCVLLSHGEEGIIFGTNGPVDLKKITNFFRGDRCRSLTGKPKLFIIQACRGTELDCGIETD
Sequence of Caspase-3 (Homo sapiens) (P42574 176-277 limits assumed): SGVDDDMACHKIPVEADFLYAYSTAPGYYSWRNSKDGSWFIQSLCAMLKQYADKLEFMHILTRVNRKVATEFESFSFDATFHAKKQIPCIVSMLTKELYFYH
Sequence of Furin (Homo sapiens) (P09958 whole entry): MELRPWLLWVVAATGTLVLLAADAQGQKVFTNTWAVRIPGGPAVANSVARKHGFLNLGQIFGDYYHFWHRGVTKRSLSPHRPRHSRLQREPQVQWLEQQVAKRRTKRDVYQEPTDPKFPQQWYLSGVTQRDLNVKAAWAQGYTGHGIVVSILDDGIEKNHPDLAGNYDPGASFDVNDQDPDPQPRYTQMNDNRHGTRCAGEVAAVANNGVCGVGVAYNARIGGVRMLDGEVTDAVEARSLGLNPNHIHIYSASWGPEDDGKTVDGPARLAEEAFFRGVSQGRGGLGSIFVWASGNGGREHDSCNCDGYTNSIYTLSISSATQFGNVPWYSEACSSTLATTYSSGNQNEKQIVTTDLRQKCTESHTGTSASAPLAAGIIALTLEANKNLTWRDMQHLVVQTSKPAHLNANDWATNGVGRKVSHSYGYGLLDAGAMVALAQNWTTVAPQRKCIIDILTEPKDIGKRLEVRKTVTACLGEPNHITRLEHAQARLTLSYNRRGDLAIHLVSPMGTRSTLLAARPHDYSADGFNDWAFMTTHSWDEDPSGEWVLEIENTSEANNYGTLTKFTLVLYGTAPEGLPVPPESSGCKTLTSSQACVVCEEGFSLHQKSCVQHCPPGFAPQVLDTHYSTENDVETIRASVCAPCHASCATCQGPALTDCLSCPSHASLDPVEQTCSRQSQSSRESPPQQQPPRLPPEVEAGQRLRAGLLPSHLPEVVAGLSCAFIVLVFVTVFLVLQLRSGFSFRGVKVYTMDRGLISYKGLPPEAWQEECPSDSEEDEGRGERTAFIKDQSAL

Structure (SMILES): CC(C)[C@@H](NS(=O)(=O)c1ccc(-c2ccc(CSc3nc4c(c(=O)[nH]3)CCC4)cc2)cc1)C(=O)O
IC50 [5]: 7 nM

Structure (SMILES): Cc1ccc(CSc2nc(O)c3c(n2)CCC3)cc1
Ki [8]: 800 nM

Structure (SMILES): NCCNS(=O)(=O)c1ccc(-c2ccc(CSc3nc4c(c(=O)[nH]3)CCC4)cc2)cc1
inhibition [9]: 7%
inhibition [10]: 1%
inhibition [11]: 0%
inhibition [12]: 1%
inhibition [13]: 1%
inhibition [14]: 0%
inhibition [15]: 0%
inhibition [16]: 0%
inhibition [17]: 0%
inhibition [18]: 1%
inhibition [19]: 3%
inhibition [20]: 0%
inhibition [21]: 9%
inhibition [22]: 12%
inhibition [23]: 3%
inhibition [24]: 0%
inhibition [25]: 0%
inhibition [26]: 7%
inhibition [27]: 3%
inhibition [28]: 4%
inhibition [29]: -3%
inhibition [30]: 3%

Structure (SMILES): CNC(=O)[C@H](NC(=O)c1ccc(-c2ccc(CSc3nc4c(c(=O)[nH]3)CCC4)cc2)o1)C(C)C
IC50 [5]: 356 nM

Other lines, results leading:

IC50 [1]: > 5000 nM
IC50 [2]: > 5000 nM
IC50 [3]: > 10000 nM
IC50 [4]: > 10000 nM
Structure (SMILES): O=c1[nH]c(SCc2ccc(-c3ccc(S(=O)(=O)NCCO)cc3)cc2)nc2c1CCC2

IC50 [5]: 9.4 nM
inhibition [6]: Active
inhibition [7]: Active
Structure (SMILES): CNC(=O)[C@@H](NC(=O)c1ccc(-c2ccc(CSc3nc4c(c(=O)[nH]3)CCC4)cc2)o1)C(C)C

inhibition [9]: 0%
inhibition [10]: 0%
inhibition [11]: 0%
inhibition [12]: 0%
inhibition [13]: 0%
inhibition [14]: 0%
inhibition [15]: 0%
inhibition [16]: 0%
inhibition [17]: 0%
inhibition [18]: 8%
inhibition [19]: 0%
inhibition [20]: 2%
inhibition [21]: 7%
inhibition [22]: 2%
inhibition [23]: 0%
inhibition [24]: 0%
inhibition [25]: 0%
inhibition [26]: 4%
inhibition [27]: -6%
inhibition [28]: -3%
inhibition [29]: -8%
inhibition [30]: 1%
Structure (SMILES): CNC(=O)[C@@H](NC(=O)c1ccc(-c2ccc(CSc3nc4c(c(=O)[nH]3)CCC4)c(F)c2)o1)C(C)C
